Here are results for 14 compounds from ChEMBL document CHEMBL1125391, “Syntheses and thymidylate synthase inhibitory activity of the poly-gamma-glutamyl conjugates of N-[5-[N-(3,4-dihydro-2-methyl-4-oxoquinazolin-6-ylmethyl)-N-methylamino ]-2-thenoyl]-L-glutamic acid (ICI D1694) and other quinazoline antifolates” (J Med Chem, 1992).

Assay [1] has as its target T1, Thymidylate synthase (Mus musculus, UniProt P07607). Description: Inhibition of thymidylate synthase, partially purified from L1210 mouse leukemia cells overexpressing TS. It is filed as cell-free. The note with it: read-out: Ki app. In short, it runs like this: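 Enzyme partially purified from L1210 mouse leukemia cells that overproduce TS through TS gene amplification. Assayed by the previously described method with (±)-5,10-methylenetetrahydrofolic acid at 200 μM. Apparent Ki was calculated with the Goldstein equation for tight-binding inhibitors.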

For assay [2], the target named is Thymidylate synthase (Mus musculus) (UniProt P07607). Kind of assay: Compound was evaluated for fold increase in Thymidylate synthase (TS) inhibition. It is filed as functional.
Thymidylate synthase (Mus musculus), sequence (P07607 whole entry, looked up): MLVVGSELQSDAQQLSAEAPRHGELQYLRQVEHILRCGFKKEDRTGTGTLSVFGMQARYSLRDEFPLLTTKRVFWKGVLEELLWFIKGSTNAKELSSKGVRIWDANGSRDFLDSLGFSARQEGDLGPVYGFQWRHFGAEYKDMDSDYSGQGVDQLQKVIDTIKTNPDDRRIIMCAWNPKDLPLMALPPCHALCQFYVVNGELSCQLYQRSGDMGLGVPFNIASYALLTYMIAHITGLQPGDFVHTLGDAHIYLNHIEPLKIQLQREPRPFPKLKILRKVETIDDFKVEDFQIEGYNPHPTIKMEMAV
Assay [3] concerns the target T1, Thymidylate synthase. Description: Compound was evaluated for inhibition of thymidylate synthase, partially purified from L1210 mouse leukemia cells that overproduce thymidylate synthase due to amplification of TS gene. The note with it: read-out: Ki app.

T1 sequence (P07607 whole entry): as the sequence (P07607 whole entry, looked up) above

Turning to `C#CCN(Cc1ccc2nc(C)cc(Cl)c2c1)c1ccc(C(=O)N[C@@H](CCC(=O)O)C(=O)O)c(F)c1`, the Ki on Thymidylate synthase [1] worked out at 63.7 nM.

On to `Cc1nc2ccc(CN(C)c3ccc(C(=O)N[C@@H](CCC(=O)N[C@@H](CCC(=O)N[C@@H](CCC(=O)N[C@@H](CCC(=O)N[C@@H](CCC(=O)N[C@@H](CCC(=O)O)C(=O)O)C(=O)O)C(=O)O)C(=O)O)C(=O)O)C(=O)O)s3)cc2c(=O)[nH]1`, for which the Ki at Thymidylate synthase [1] came to 3.7 nM.

On to `Cc1nc(O)c2cc(CN(C)c3ccc(C(=O)N[C@@H](CCC(=O)N[C@@H](CCC(=O)O)C(=O)O)C(=O)O)s3)ccc2n1`, for which, in assay [2], the Fold increase worked out at 17.

The compound `Cc1nc(O)c2cc(CN(C)c3ccc(C(=O)N[C@@H](CCC(=O)N[C@@H](CCC(=O)N[C@@H](CCC(=O)O)C(=O)O)C(=O)O)C(=O)O)s3)ccc2n1` came in with a Fold increase in assay [2] of 56.

Consider `C#CCN(Cc1ccc2nc(C)[nH]c(=O)c2c1)c1ccc(C(=O)N[C@@H](CCC(=O)O)C(=O)O)c(F)c1`, for which the Ki at Thymidylate synthase [1] is 10.4 nM.

For the compound `Cc1nc2ccc(CN(C)c3ccc(C(=O)N[C@@H](CCC(=O)O)C(=O)O)s3)cc2c(=O)[nH]1` [RALTITREXED], the Ki at Thymidylate synthase [3] is 418 nM.

In the case of `Cc1nc(O)c2cc(CN(C)c3ccc(C(=O)N[C@@H](CCC(=O)N[C@@H](CCC(=O)N[C@@H](CCC(=O)N[C@@H](CCC(=O)N[C@@H](CCC(=O)O)C(=O)O)C(=O)O)C(=O)O)C(=O)O)C(=O)O)s3)ccc2n1`, the Fold increase in assay [2] came to 110.

In the case of `Cc1nc2ccc(CN(C)c3ccc(C(=O)N[C@@H](CCC(=O)N[C@@H](CCC(=O)O)C(=O)O)C(=O)O)s3)cc2c(=O)[nH]1`, on Thymidylate synthase [1], the Ki turned out to be 24 nM.

As to `Cc1nc2ccc(CN(C)c3ccc(C(=O)N[C@@H](CCC(=O)N[C@@H](CCC(=O)N[C@@H](CCC(=O)N[C@@H](CCC(=O)N[C@@H](CCC(=O)O)C(=O)O)C(=O)O)C(=O)O)C(=O)O)C(=O)O)s3)cc2c(=O)[nH]1`, the Ki at Thymidylate synthase [1] is 3.79 nM.

For `C#CCN(Cc1ccc2nc(C)cc(Cl)c2c1)c1ccc(C(=O)N[C@@H](CCC(=O)N[C@@H](CCC(=O)N[C@@H](CCC(=O)O)C(=O)O)C(=O)O)C(=O)O)c(F)c1`, the Fold increase in assay [2] turned out to be 64. Besides, at Thymidylate synthase [1], the Ki was determined as 1 nM.

In assay [2], `Cc1nc(O)c2cc(CN(C)c3ccc(C(=O)N[C@@H](CCC(=O)N[C@@H](CCC(=O)N[C@@H](CCC(=O)N[C@@H](CCC(=O)N[C@@H](CCC(=O)N[C@@H](CCC(=O)O)C(=O)O)C(=O)O)C(=O)O)C(=O)O)C(=O)O)C(=O)O)s3)ccc2n1` came in with a Fold increase of 112.

In assay [2], `C#CCN(Cc1ccc2nc(C)nc(O)c2c1)c1ccc(C(=O)N[C@@H](CCC(=O)N[C@@H](CCC(=O)O)C(=O)O)C(=O)O)c(F)c1` came in with a Fold increase of 18. Besides, the Ki on Thymidylate synthase [1] worked out at 0.59 nM.

In the case of `Cc1nc2ccc(CN(C)c3ccc(C(=O)N[C@@H](CCC(=O)N[C@@H](CCC(=O)N[C@@H](CCC(=O)O)C(=O)O)C(=O)O)C(=O)O)s3)cc2c(=O)[nH]1`, at Thymidylate synthase [1], the Ki turned out to be 7.52 nM.

In turn, `Cc1nc(O)c2cc(CN(C)c3ccc(C(=O)N[C@@H](CCC(=O)N[C@@H](CCC(=O)N[C@@H](CCC(=O)N[C@@H](CCC(=O)O)C(=O)O)C(=O)O)C(=O)O)C(=O)O)s3)ccc2n1` registered a Fold increase in assay [2] of 89. For the same compound, the Ki on Thymidylate synthase [1] was found to be 4.69 nM.
